Experimental data of several laboratories.
Compare with care: the assays were run in different laboratories.
HTR2A: 5-hydroxytryptamine receptor 2A (HTR2A, Homo sapiens, UniProt P28223)
OPRK1: Kappa-type opioid receptor (OPRK1, Homo sapiens, UniProt P41145)
SIGMAR1: Sigma non-opioid intracellular receptor 1 (SIGMAR1, Homo sapiens, UniProt Q99720)
PPO3: PPO3 (Agaricus bisporus, UniProt C7FF04)

SMILES	target	read-out	action	technique	notes	Ki
Cc1nc2n(c(=O)c1CCN1CCCCC1)CCCC2	HTR2A	ligand displacement	–	radioligand	cell membranes	~5 µM
CNc1nc(C#Cc2ccc(Cl)s2)nc2c1ncn2[C@@H]1O[C@H](C(=O)OC)[C@@H](O)[C@H]1O	OPRK1	cell-free assay	–	–	–	> 10 µM
COc1ccc2c(ccn2CCCCN2Cc3cc(OC)c(OC)cc3C2)c1	SIGMAR1	ligand displacement	–	radioligand	cell membranes	0.19 µM
COc1ccc(N=Nc2c(N)nc(N)nc2N)cc1	PPO3	enzyme activity	inhibitor	–	–	7.63 µM
CCc1cc(Cl)c(OC)c(C(=O)NC[C@@H]2CCCN2CC)c1O	Vesicular acetylcholine transporter (SLC18A3, Homo sapiens, UniProt Q16572)	ligand displacement	–	radioligand	–	> 1 µM
CNc1nc(C#Cc2ccc(Cl)s2)nc2c1ncn2[C@H]1[C@H](O)[C@H](O)[C@]2(C(=O)OC(C)C)C[C@H]12	OPRK1	cell-free assay	–	–	–	> 10 µM
CCCCN1CCC(COC(=O)c2ccc(N)c(OCF)c2)CC1	HTR2A	cell-free assay	–	radioligand	–	> 10 µM
O=C1c2ccccc2CCN1CCCCN1CCN(c2cccc(Cl)c2Cl)CC1	HTR2A	ligand displacement	–	radioligand	–	0.039 µM
CC(=O)Nc1ccc(N=Nc2c(N)nc(N)nc2Cl)cc1	PPO3	enzyme activity	inhibitor	–	–	7.84 µM
CCCn1nc(C(=O)N2CCCCC2)c2c1CCC(NCCCNC)C2 (centres unmarked)	SIGMAR1	ligand displacement	–	radioligand	–	> 10 µM
Cc1nc2n(c(=O)c1CCNCCc1c[nH]c3cc(F)ccc13)CCCC2	HTR2A	ligand displacement	–	radioligand	cell membranes	1.95 µM
CNC(=O)[C@@]12C[C@@H]1[C@@H](n1cnc3c(NCc4cccc(Cl)c4)nc(Cl)nc31)[C@H](O)[C@@H]2O	OPRK1	cell-free assay	–	–	–	> 10 µM
CCCn1nc(C(=O)N2CCCCC2)c2c1CCC(NCc1ccc(N3CCCCC3)cc1)C2 (centres unmarked)	SIGMAR1	ligand displacement	–	radioligand	–	> 10 µM
CCCNc1nc(C#Cc2ccc(Cl)s2)nc2c1ncn2[C@H]1[C@H](O)[C@H](O)[C@]2(C(=O)NC)C[C@H]12	OPRK1	cell-free assay	–	–	–	> 10 µM
CCOC(=O)[C@](CC)(CCCS(=O)(=O)CCOCCOCCNC(=O)OC(C)(C)C)NC(=O)c1ccc(C2CC2)c(Cc2ccc(F)cc2)n1	Cannabinoid receptor 1 (CNR1, Homo sapiens, UniProt P21554)	ligand displacement	–	radioligand	cell membranes	0.19 µM
CNC(=O)[C@@]12C[C@@H]1[C@@H](n1cnc3c(NC)nc(C#Cc4ccccc4)nc31)[C@H](O)[C@@H]2O	OPRK1	cell-free assay	–	–	–	> 10 µM
CCCn1nc(C(=O)N2CCCCC2)c2c1CCC(NCCNC(=N)N)C2 (centres unmarked)	SIGMAR1	ligand displacement	–	radioligand	–	> 10 µM
